Active and inactive are the calls of the source. The calls are words filed in the database; no cut-off is given here.
How the values were obtained:
Rattus norvegicus [1] = experiment: Toxicity in Wistar rat assessed as GSSG level in brain at 1 umol/100 g body weight, ip by fluorometric analysis relative to control; assay type: organism-based; settings: in vivo
Procedure, shortened: (§1)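 Rats dosed i.p.; tissues taken after 24 h. For GSH/GSSG, tissue homogenized in 11 volumes of 0.2 M sodium phosphate (5 mM EDTA, pH 8.0) plus 4 volumes of 25% metaphosphoric acid and centrifuged 12 000 × g, 4 °C, 30 min; supernatant read photometrically (GSH) or fluorometrically (GSSG). Lipid peroxidation products measured as TBARS in 19-volume ice-cold saline homogenates, fluorometrically.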

PC-12 = experiment: Neuroprotective activity in rat PC12 cells assessed as decrease in amyloid beta (1 to 42)-induced cytotoxicity after 24 hrs by MTT assay; assay type: functional, cell-based
Procedure, shortened: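 PC12 cells in F-12 with 10% FBS at 37 °C, 5% CO2, plated at 2000 cells/well and grown 24 h. Compound added (final 0.008–10 µM, DMSO below 0.5%) with Aβ42 (final 5 µM), 24 h at 37 °C. Aβ42 prepared by HFIP treatment, dried, taken up to 100 µM in F-12 and held 4 °C for 24 h. MTT for 4 h, DMSO solubilization, read at 540 nm; reported as % of control, three independent trials, mean ± SEM.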

Rattus norvegicus [2] = experiment: Toxicity in Wistar rat assessed as protein content in liver at 1 umol/100 g body weight, ip by Biuret method relative to control; assay type: organism-based; settings: in vivo
Procedure, shortened: (§2)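 Rats dosed i.p.; after 24 h, liver homogenized 1:3 w/v in 0.1 M sodium phosphate pH 7.4 and centrifuged at 9000 × g, 4 °C, 20 min. Supernatant protein determined by the Biuret method. Ethoxyresorufin-O-deethylation measured fluorometrically as resorufin formed.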

[3] = Induction of nitric oxide release in PBS at 100 uM at pH 7.4 after 24 hrs by Griess method relative to control; assay type: physicochemical; settings: buffer, pH 7.4, 24 h
Procedure, shortened: (§3)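 Test compound at 100 µM in phosphate buffer pH 7.4, alone or with 90 µL rat serum added, incubated 37 °C for 24 h. Griess reagent added, then 30 min at 37 °C with gentle shaking; absorbance read at 540 nm and blank-corrected. Nitrite quantified against an NaNO2 calibration curve and expressed as % of a theoretical 1 mol NO per mol nitrate; n = 3.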

Rattus norvegicus [4] = experiment: Antialzheimer activity in Wistar rat scopolamine-induced cognition impairment model assessed as total exploration time at 1 umol/100 g body weight, ip treated for 5 mins prior to scopolamine-challenge by eight-arm radial maze test relative to control; assay type: functional
Procedure, shortened: (§4)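 Female 60-day-old Wistar rats (Han:Wist) trained in an eight-arm radial maze to error-free trials under 60 s on three consecutive days; each animal served as its own control. Test agent given i.p. in saline 5 min before scopolamine (0.05 mg/100 g b. wt., i.p. in saline). Errors plus baits not found after 10 min, and total searching time, recorded before and 20, 60, 120 min after scopolamine; n = 14, mean ± SEM.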

[5] = Induction of nitric oxide release in PBS at 100 uM at pH 7.4 after 24 hrs by Griess method in presence of rat serum; assay type: physicochemical; settings: pH 7.4, 24 h; procedure, shortened: as §3
Rattus norvegicus [6] = experiment: Toxicity in Wistar rat assessed as ethoxycoumarin-O-deethylation activity in liver measured as 7-hydroxycoumarin level at 6 umol/100 g body weight, ip by fluorometric analysis relative to control; assay type: organism-based; settings: in vivo
Rattus norvegicus [7] = experiment: Toxicity in Wistar rat assessed as GSSG level in kidney at 6 umol/100 g body weight, ip by fluorometric analysis relative to control; assay type: organism-based; settings: in vivo; procedure, shortened: as §1
Rattus norvegicus [8] = experiment: Toxicity in Wistar rat assessed as total glutathione level in brain at 6 umol/100 g body weight, ip by fluorometric analysis relative to control; assay type: organism-based; settings: in vivo; procedure, shortened: as §1
[9] = molecular target: Amyloid-beta precursor protein (Homo sapiens) (UniProt P05067); experiment: Inhibition of amyloid beta (1 to 42) aggregation (unknown origin) after 1 hr by thioflavin T fluorescence assay
Procedure, shortened: (§5)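 Aβ42 stock (200 µM in DMSO) centrifuged 12,000 rpm for 10 min; supernatant used. Compound (2 µL of 0.2–4.0 mM DMSO stock) and 2 µL Aβ42 stock added to 76 µL PBS pH 7.4, incubated 1 h at room temperature. 80 µL of 5 µM ThT in 50 mM glycine-NaOH pH 8.5 then added; fluorescence read at excitation 430 nm, emission 488 nm.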

Rattus norvegicus [10] = experiment: Toxicity in Wistar rat assessed as GSH level in liver at 6 umol/100 g body weight, ip by fluorometric analysis relative to control; assay type: organism-based; settings: in vivo
[11] = molecular target: Amyloid-beta precursor protein (Homo sapiens) (UniProt P05067); experiment: Inhibition of amyloid beta (1 to 42) aggregation (unknown origin) at 5 uM after 1 hr by thioflavin T fluorescence assay; procedure, shortened: as §5
Rattus norvegicus [12] = experiment: Toxicity in Wistar rat assessed as brain weight at 1 umol/100 g body weight, ip relative to control; assay type: organism-based; settings: in vivo
Rattus norvegicus [13] = experiment: Toxicity in Wistar rat assessed as GSSG level in brain at 6 umol/100 g body weight, ip by fluorometric analysis relative to control; assay type: organism-based; settings: in vivo; procedure, shortened: as §1
Rattus norvegicus [14] = experiment: Toxicity in Wistar rat assessed as lipidperoxidation product level in kidney at 1 umol/100 g body weight, ip by fluorometric analysis relative to control; assay type: organism-based; settings: in vivo; procedure, shortened: as §1
Rattus norvegicus [15] = experiment: Toxicity in Wistar rat assessed as body weight at 1 umol/100 g body weight, ip relative to control; assay type: organism-based; settings: in vivo
Rattus norvegicus [16] = experiment: Toxicity in Wistar rat assessed as GSH level in brain at 1 umol/100 g body weight, ip by fluorometric analysis relative to control; assay type: organism-based; settings: in vivo
Rattus norvegicus [17] = experiment: Toxicity in Wistar rat scopolamine-induced cognition impairment model assessed as change in movement at 1 umol/100 g body weight, ip; assay type: organism-based; settings: in vivo
Procedure, shortened: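 60-day-old female Wistar rats were trained in an eight-arm radial maze to no errors in under 60 s on 3 consecutive days; each rat served as its own control. Compound in saline was given i.p., then scopolamine (0.05 mg/100 g, saline, i.p.) 5 min later. Errors plus baits not found after 10 min and total searching time were recorded before and 20, 60 and 120 min after scopolamine; n = 14, mean ± SEM.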

Rattus norvegicus [18] = experiment: Toxicity in Wistar rat assessed as lipidperoxidation product level in liver at 1 umol/100 g body weight, ip relative to control; assay type: organism-based; settings: in vivo
Rattus norvegicus [19] = experiment: Toxicity in Wistar rat assessed as ethoxyresorufin-O-deethylation activity in liver measured as resorufin level at 6 umol/100 g body weight, ip by fluorometric analysis relative to control; assay type: organism-based; settings: in vivo; procedure, shortened: as §2
Rattus norvegicus [20] = experiment: Antialzheimer activity in Wistar rat scopolamine-induced cognition impairment model assessed as decrease in amount of errors plus baits not found during exploration at 1 umol/100 g body weight, ip treated for 5 mins prior to scopolamine-challenge measured after 20 to 120 mins by eight-arm radial maze test; assay type: functional, organism-based; procedure, shortened: as §4
Rattus norvegicus [21] = experiment: Toxicity in Wistar rat assessed as lipidperoxidation product level in brain at 6 umol/100 g body weight, ip by fluorometric analysis relative to control; assay type: organism-based; settings: in vivo; procedure, shortened: as §1
Rattus norvegicus [22] = experiment: Toxicity in Wistar rat assessed as brain weight at 6 umol/100 g body weight, ip relative to control; assay type: organism-based; settings: in vivo
Rattus norvegicus [23] = experiment: Toxicity in Wistar rat assessed as GSH level in kidney at 6 umol/100 g body weight, ip by fluorometric analysis relative to control; assay type: organism-based; settings: in vivo
[24] = molecular target: Amyloid-beta precursor protein (Homo sapiens) (UniProt P05067); experiment: Inhibition of amyloid beta (1 to 42) aggregation (unknown origin) at 100 uM after 1 hr by thioflavin T fluorescence assay relative to control; procedure, shortened: as §5

Amyloid-beta precursor protein (Homo sapiens), sequence (P05067 whole entry): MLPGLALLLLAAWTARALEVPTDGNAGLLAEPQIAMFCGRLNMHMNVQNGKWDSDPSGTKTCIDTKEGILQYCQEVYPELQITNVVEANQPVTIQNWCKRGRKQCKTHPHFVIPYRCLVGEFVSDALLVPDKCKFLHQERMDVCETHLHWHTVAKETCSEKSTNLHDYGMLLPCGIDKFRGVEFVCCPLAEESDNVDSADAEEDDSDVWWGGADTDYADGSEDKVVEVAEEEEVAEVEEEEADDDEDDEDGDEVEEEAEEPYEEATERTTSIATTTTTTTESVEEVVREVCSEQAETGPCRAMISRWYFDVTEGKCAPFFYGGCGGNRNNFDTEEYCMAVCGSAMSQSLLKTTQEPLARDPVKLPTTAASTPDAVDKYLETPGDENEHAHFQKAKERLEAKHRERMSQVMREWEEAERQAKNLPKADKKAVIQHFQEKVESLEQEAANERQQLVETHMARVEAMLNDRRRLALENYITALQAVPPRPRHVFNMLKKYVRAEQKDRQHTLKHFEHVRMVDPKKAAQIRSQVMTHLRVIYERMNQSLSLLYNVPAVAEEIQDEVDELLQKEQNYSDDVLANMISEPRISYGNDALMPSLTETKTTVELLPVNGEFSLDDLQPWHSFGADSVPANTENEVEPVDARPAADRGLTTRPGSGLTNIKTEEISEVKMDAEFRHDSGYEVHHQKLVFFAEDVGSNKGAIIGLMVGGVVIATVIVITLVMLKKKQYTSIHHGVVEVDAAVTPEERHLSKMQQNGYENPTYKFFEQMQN

## COc1ccc2c(c1)oc1cccc(CN(C(=O)CCO[N+](=O)[O-])C(C)C)c12
Rattus norvegicus [1]
  Activity: 84.8 µg/g
PC-12
  Activity: Dose-dependent effect
Rattus norvegicus [2]
  Activity: 66.4 mg/mL
[3]
  Activity: 4.8%
Rattus norvegicus [4]
  Time: 175 s
[5]
  Activity: Active
Rattus norvegicus [6]
  Activity: 178 pmol/mg/min
Rattus norvegicus [7]
  Activity: 159 µg/g
Rattus norvegicus [8]
  Activity: 830 µg/g
[9]
  inhibition: Dose-dependent effect
Rattus norvegicus [10]
  Activity: 2482 µg/g
[11]
  inhibition: inactive
Rattus norvegicus [12]
  Activity: 1.95 g
Rattus norvegicus [13]
  Activity: 79.1 µg/g
Rattus norvegicus [14]
  Activity: 93.2 nmol/g
Rattus norvegicus [15]
  Activity: 264 g
Rattus norvegicus [16]
  Activity: 645 µg/g
Rattus norvegicus [17]
  Activity: Non-toxic
Rattus norvegicus [18]
  Activity: 57.7 nmol/g
Rattus norvegicus [19]
  Activity: 121 pmol/mg/min
Rattus norvegicus [20]
  Activity: Active
Rattus norvegicus [21]
  Activity: 156 nmol/g
Rattus norvegicus [22]
  Activity: 1.87 g
Rattus norvegicus [23]
  Activity: 1483 µg/g
[24]
  inhibition: 25%

Source: ChEMBL document CHEMBL3124940, “Design, synthesis and biological evaluation of D-ring opened galantamine analogs as multifunctional anti-Alzheimer agents” (Eur J Med Chem, 2014)
